Results published in ChEMBL document CHEMBL3351654, “Synthesis, biological evaluation, and 3D QSAR study of 2-methyl-4-oxo-3-oxetanylcarbamic acid esters as N-acylethanolamine acid amidase (NAAA) inhibitors” (J Med Chem, 2014).

Target: T1, N-acylethanolamine-hydrolyzing acid amidase (Rattus norvegicus, UniProt Q5KTC7)
T1 sequence (Q5KTC7 whole entry): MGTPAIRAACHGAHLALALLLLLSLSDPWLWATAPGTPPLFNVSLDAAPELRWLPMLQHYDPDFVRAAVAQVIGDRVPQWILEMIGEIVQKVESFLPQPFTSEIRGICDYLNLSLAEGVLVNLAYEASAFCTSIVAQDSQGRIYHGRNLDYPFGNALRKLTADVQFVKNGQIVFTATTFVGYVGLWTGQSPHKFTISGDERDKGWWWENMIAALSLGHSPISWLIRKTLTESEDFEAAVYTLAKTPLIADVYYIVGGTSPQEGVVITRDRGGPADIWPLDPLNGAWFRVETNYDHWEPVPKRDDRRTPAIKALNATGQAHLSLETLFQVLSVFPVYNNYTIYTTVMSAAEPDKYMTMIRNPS
Assay: Inhibition of NAAA in Sprague-Dawley rat lung assessed as inhibition of hydrolysis of 10-cis-heptadecenoylethanolamide by UPLC/MS method
Details: read-out: IC50
In short: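 Native NAAA enzyme prepared from rat lungs, not a recombinant construct. The substrate, 10-cis-heptadecenoylethanolamide, is an unnatural fatty acid ethanolamide. Inhibition of its hydrolysis was measured, and the median inhibitory concentration (IC50) was reported.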

Row | Structure (SMILES) | IC50 [nM]
1 | C[C@@H]1OC(=O)[C@@H]1NC(=O)OCCCCCl | 288
2 | CCCCCCCC#CCOC(=O)N[C@H]1C(=O)O[C@H]1C | 77
3 | C[C@@H]1OC(=O)[C@@H]1NC(=O)OCc1ccc(-c2ccsc2)cc1 | 22
4 | C[C@@H]1OC(=O)[C@@H]1NC(=O)OC1(CCCCc2ccccc2)COC1 | 520
5 | C[C@@H]1OC(=O)[C@@H]1NC(=O)OCc1ccc(-c2ccc(F)cc2)cc1 | 11
6 | C[C@@H]1OC(=O)[C@@H]1NC(=O)OCc1ccc2c(c1)OCO2 | 176
7 | CCCCc1ccc(COC(=O)N[C@H]2C(=O)O[C@H]2C)cc1 | 15
8 | C[C@@H]1OC(=O)[C@@H]1NC(=O)OC(C)(C)C | 6350
9 | C[C@@H]1OC(=O)[C@@H]1NC(=O)OCC#Cc1ccccc1 | 20
10 | C[C@@H]1OC(=O)[C@@H]1NC(=O)OCc1ccc(OC2CCCCC2)cc1 | 23
11 | C[C@@H]1OC(=O)[C@@H]1NC(=O)OCc1ccccc1 | 2090
12 | CCCCC1(OC(=O)N[C@H]2C(=O)O[C@H]2C)COC1 | 3760
13 | C[C@@H]1OC(=O)[C@@H]1NC(=O)OCc1ccc(C2CCCCC2)cc1 | 7

More lines, now with the values ahead:

Row | IC50 [nM] | Structure (SMILES)
14 | 29 | Cc1ccc(-c2ccc(COC(=O)N[C@H]3C(=O)O[C@H]3C)cc2)cc1
15 | 36 | C[C@@H]1OC(=O)[C@@H]1NC(=O)OCc1ccc(-c2ccc(C(F)(F)F)cc2)cc1
16 | 28 | C[C@@H]1OC(=O)[C@@H]1NC(=O)OCc1ccc(-c2sccc2Br)cc1
17 | 240 | C[C@@H]1OC(=O)[C@@H]1NC(=O)OCCCCCc1ccc(F)cc1
18 | 760 | CCCCCOC(=O)N[C@H]1C(=O)O[C@H]1C
19 | 22 | C[C@@H]1OC(=O)[C@@H]1NC(=O)OCc1ccc(C(C)(C)C)cc1
20 | 13 | Cc1ccc2sc(COC(=O)N[C@H]3C(=O)O[C@H]3C)cc2c1
21 | 39 | C[C@@H]1OC(=O)[C@@H]1NC(=O)OCCCCCCCc1ccccc1

Same assay, conditions: read-out: pIC50 (converted)

Row | Structure (SMILES) | IC50 [nM]
22 | C[C@@H]1OC(=O)[C@@H]1NC(=O)OCc1ccc(-c2ccsc2)cc1 | 20.9
23 | C[C@@H]1OC(=O)[C@@H]1NC(=O)OC(C)(C)CCCCc1ccccc1 | 316

Now from value to compound:

Row | IC50 [nM] | Structure (SMILES)
24 | 148 | C[C@@H]1OC(=O)[C@@H]1NC(=O)OCCOCCc1ccccc1
25 | 51.3 | C[C@@H]1OC(=O)[C@@H]1NC(=O)OCCCOCc1ccccc1
26 | 52.5 | C[C@@H]1OC(=O)[C@@H]1NC(=O)OCCCCCc1ccccc1
27 | 7.24 | C[C@@H]1OC(=O)[C@@H]1NC(=O)OCc1ccc(-c2ccccc2)cc1
28 | 85.1 | C[C@@H]1OC(=O)[C@@H]1NC(=O)OCCCc1ccccc1
29 | 44.7 | CCCCCCCOC(=O)N[C@H]1C(=O)O[C@H]1C
